# Source: ChEMBL document CHEMBL3997769, “Discovery and preclinical evaluation of 7-benzyl-N-(substituted)-pyrrolo[3,2-d]pyrimidin-4-amines as single agents with microtubule targeting effects along with triple-acting angiokinase inhibition as antitumor agents” (Bioorg Med Chem, 2017)
# Active and inactive are the calls of the source. The calls are words filed in the database; no cut-off is given here.
# Tests used:
# PC-3 = test: Growth inhibition of human PC3 cells incubated for 48 hrs by sulforhodamine B assay; type: functional; details: PC-3, 48 h
# 4T1 = test: Antitumor activity against luciferase/GFP-tagged mouse 4T1 cells implanted in Balb/CJ mouse assessed as reduction in primary tumor growth at 50 mg/kg, ip administered three times in a week; type: functional, organism-based
# M14 = test: Growth inhibition of human M14 cells incubated for 48 hrs by sulforhodamine B assay; type: functional; details: M14, 48 h
# SK-MEL-2 = test: Growth inhibition of human SK-MEL-2 cells incubated for 48 hrs by sulforhodamine B assay; type: functional; details: SK-MEL-2, 48 h
# RPMI-8226 = test: Growth inhibition of human RPMI8226 cells incubated for 48 hrs by sulforhodamine B assay; type: functional; details: RPMI-8226, 48 h
# U-251 = test: Growth inhibition of human U251 cells incubated for 48 hrs by sulforhodamine B assay; type: functional; details: U-251, 48 h
# Hs-578T = test: Growth inhibition of human Hs578T cells incubated for 48 hrs by sulforhodamine B assay; type: functional
# RXF 393 = test: Growth inhibition of human RXF393 cells incubated for 48 hrs by sulforhodamine B assay; type: functional; details: RXF 393, 48 h
# MDA-MB-468 = test: Growth inhibition of human MDA-MB-468 cells incubated for 48 hrs by sulforhodamine B assay; type: functional; details: MDA-MB-468, 48 h
# UACC-257 = test: Growth inhibition of human UACC257 cells incubated for 48 hrs by sulforhodamine B assay; type: functional; details: UACC-257, 48 h
# LOX IMVI = test: Growth inhibition of human LOXIMVI cells incubated for 48 hrs by sulforhodamine B assay; type: functional
# MCF7 = test: Growth inhibition of human MCF7 cells incubated for 48 hrs by sulforhodamine B assay; type: functional; details: MCF7, 48 h
# HL-60(TB) = test: Growth inhibition of human HL-60(TB) cells incubated for 48 hrs by sulforhodamine B assay; type: functional; details: HL-60, 48 h
# [1] = Solubility of the compound in water; type: physicochemical; details: buffer
# Chorioallantoic membrane = test: Antiangiogenic activity in Leghorn chicken egg chorioallantoic membrane assessed as inhibition of human VEGF-165/bFGF-induced blood vessels formation measured after 40 hrs by microscopic method; type: functional, tissue-based; details: Gallus gallus
# SF-539 = test: Growth inhibition of human SF539 cells incubated for 48 hrs by sulforhodamine B assay; type: functional; details: SF-539, 48 h
# HCT-15 = test: Growth inhibition of human HCT15 cells incubated for 48 hrs by sulforhodamine B assay; type: functional; details: HCT-15, 48 h
# HCC 2998 = test: Growth inhibition of human HCC2998 cells incubated for 48 hrs by sulforhodamine B assay; type: functional; details: HCC 2998, 48 h
# DU-145 = test: Growth inhibition of human DU145 cells incubated for 48 hrs by sulforhodamine B assay; type: functional; details: DU-145, 48 h
# BT-549 = test: Growth inhibition of human BT549 cells incubated for 48 hrs by sulforhodamine B assay; type: functional; details: BT-549, 48 h
# IGROV-1 = test: Growth inhibition of human IGROV1 cells incubated for 48 hrs by sulforhodamine B assay; type: functional; details: IGROV-1, 48 h
# HeLa = test: Growth inhibition of human HeLa cells measured after 96 hrs by sulforhodamine B assay; type: functional, cell-based
# Outline: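 Exposed 96 h to varying compound concentrations in 0.5% DMSO. Cell protein measured by sulforhodamine B; IC50 = concentration halving the increase in cell protein versus untreated cultures.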
# Bos taurus = species on record: Bos taurus; test: Displacement of [3H]colchicine from bovine brain tubulin at 5 uM measured after 10 mins by liquid scintillation counting method relative to control
# SK-OV-3 = test: Growth inhibition of human SKOV3 cells incubated for 48 hrs by sulforhodamine B assay; type: functional; details: SK-OV-3, 48 h
# CCRF-CEM = test: Growth inhibition of human CCRF-CEM cells incubated for 48 hrs by sulforhodamine B assay; type: functional
# UO-31 = test: Growth inhibition of human UO31 cells incubated for 48 hrs by sulforhodamine B assay; type: functional; details: UO-31, 48 h
# OVCAR-8 = test: Growth inhibition of human OVCAR8 cells incubated for 48 hrs by sulforhodamine B assay; type: functional; details: OVCAR-8, 48 h
# NCI-H522 = test: Growth inhibition of human NCI-H522 cells incubated for 48 hrs by sulforhodamine B assay; type: functional; details: NCI-H522, 48 h
# Mus musculus = test: Toxicity in Balb/cJ mouse assessed as body weight loss administered three times weekly measured every 2 days during compound dosing; details: in vivo, 48 h
# Outline: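 Female BALB/cJ mice, 8 weeks old, bearing orthotopic 4T1-Luc2-GFP allografts (7,500 cells implanted in mammary fat pad #4). Dosing began one week after implantation: intraperitoneal, three times weekly, in 5% Pharmasolve plus 5% Solutol HS in normal saline. Body weight reported as percent change at day 40 versus starting weight, with n = 9–10 and one-way ANOVA against untreated controls.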
# SR = test: Growth inhibition of human SR cells incubated for 48 hrs by sulforhodamine B assay; type: functional
# HOP-92 = test: Growth inhibition of human HOP92 cells incubated for 48 hrs by sulforhodamine B assay; type: functional; details: HOP-92, 48 h
# SK-MEL-5 = test: Growth inhibition of human SK-MEL-5 cells incubated for 48 hrs by sulforhodamine B assay; type: functional; details: SK-MEL-5, 48 h
# SNB-19 = test: Growth inhibition of human SNB19 cells incubated for 48 hrs by sulforhodamine B assay; type: functional; details: SNB-19, 48 h
# SN12C = test: Growth inhibition of human SN12C cells incubated for 48 hrs by sulforhodamine B assay; type: functional
# MDA-MB-435 = test: Growth inhibition of human MDA-MB-435 cells incubated for 48 hrs by sulforhodamine B assay; type: functional; details: MDA-MB-435, 48 h
# KM12 = test: Growth inhibition of human KM12 cells incubated for 48 hrs by sulforhodamine B assay; type: functional; details: KM12, 48 h
# CAKI-1 = test: Growth inhibition of human Caki1 cells incubated for 48 hrs by sulforhodamine B assay; type: functional; details: CAKI-1, 48 h
# NCI-H460 = test: Growth inhibition of human NCI-H460 cells incubated for 48 hrs by sulforhodamine B assay; type: functional; details: NCI-H460, 48 h
# 786-0 = test: Growth inhibition of human 786-0 cells incubated for 48 hrs by sulforhodamine B assay; type: functional; details: 786-0, 48 h
# K562 = test: Growth inhibition of human K562 cells incubated for 48 hrs by sulforhodamine B assay; type: functional; details: K562, 48 h
# UACC-62 = test: Growth inhibition of human UACC62 cells incubated for 48 hrs by sulforhodamine B assay; type: functional; details: UACC-62, 48 h
# SF-268 = test: Growth inhibition of human SF268 cells incubated for 48 hrs by sulforhodamine B assay; type: functional; details: SF-268, 48 h
# HOP-62 = test: Growth inhibition of human HOP62 cells incubated for 48 hrs by sulforhodamine B assay; type: functional; details: HOP-62, 48 h
# MDA-MB-231 = test: Growth inhibition of human MDA-MB-231 cells incubated for 48 hrs by sulforhodamine B assay; type: functional; details: MDA-MB-231, 48 h
structure (smiles),measurement,setting,value
COc1ccc(N(C)c2nc(C)nc3c(Cc4ccccc4)cn(C)c23)cc1.Cl,GI50,PC-3,49.6 nM
same,Activity,4T1,Active
same,GI50,M14,29.5 nM
same,GI50,SK-MEL-2,28.6 nM
same,GI50,RPMI-8226,36.9 nM
same,GI50,U-251,44.3 nM
same,GI50,Hs-578T,62.3 nM
same,GI50,RXF 393,25.4 nM
same,GI50,MDA-MB-468,30.1 nM
same,GI50,UACC-257,78.2 nM
same,GI50,LOX IMVI,58.8 nM
same,GI50,MCF7,33.3 nM
same,GI50,HL-60(TB),26.8 nM
same,solubility,[1],Soluble
same,IC50,Chorioallantoic membrane,2200 nM
same,GI50,SF-539,25.4 nM
same,GI50,HCT-15,38.1 nM
same,GI50,HCC 2998,71.1 nM
same,GI50,DU-145,44.4 nM
same,GI50,BT-549,48.2 nM
same,GI50,IGROV-1,95.8 nM
same,IC50,HeLa,14 nM
same,inhibition,Bos taurus,92%
same,GI50,SK-OV-3,45.4 nM
same,GI50,CCRF-CEM,33.5 nM
same,GI50,UO-31,209 nM
same,GI50,OVCAR-8,49.1 nM
same,GI50,NCI-H522,23.9 nM
same,MTD,Mus musculus,50 mg/kg
same,GI50,SR,33.8 nM
same,GI50,HOP-92,47.1 nM
same,GI50,SK-MEL-5,54.2 nM
same,GI50,SNB-19,54.7 nM
same,GI50,SN12C,88.7 nM
same,GI50,MDA-MB-435,21.4 nM
same,GI50,KM12,44.5 nM
same,GI50,CAKI-1,56.6 nM
same,GI50,NCI-H460,38.7 nM
same,GI50,786-0,93.2 nM
same,GI50,K562,33.7 nM
same,GI50,UACC-62,475 nM
same,GI50,SF-268,350 nM
same,GI50,HOP-62,47.8 nM
same,GI50,MDA-MB-231,63.7 nM
